Results on three compounds are retold here after article PMC8897028 (Acta Pharmaceutica Sinica. B, 2021).

In one data set the target is hTRPA1 (Homo sapiens, UniProt O75762). Nature of the data set: whole-cell patch-clamp of TRPA1 currents in HEK293 cells. The data set is classed as cell-based. The note with it: ruthenium red 20 μmol/L; current activated by AITC 300 μmol/L. The gist of the method: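 Human channel cDNAs were transiently transfected into HEK293 cells with Lipofectamine 2000. EGFP-positive cells were recorded whole-cell 18 h later at 22–24 °C with ~4.0 MΩ fire-polished pipettes. Cells were held at 0 mV with 500-ms ramps from −100 to +100 mV every 2 s. Test compound in perfusion solution was co-applied with agonist, and average current inhibition was summarised; n = 4–6.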
hTRPA1, sequence (O75762 whole entry, the tested form may be a part): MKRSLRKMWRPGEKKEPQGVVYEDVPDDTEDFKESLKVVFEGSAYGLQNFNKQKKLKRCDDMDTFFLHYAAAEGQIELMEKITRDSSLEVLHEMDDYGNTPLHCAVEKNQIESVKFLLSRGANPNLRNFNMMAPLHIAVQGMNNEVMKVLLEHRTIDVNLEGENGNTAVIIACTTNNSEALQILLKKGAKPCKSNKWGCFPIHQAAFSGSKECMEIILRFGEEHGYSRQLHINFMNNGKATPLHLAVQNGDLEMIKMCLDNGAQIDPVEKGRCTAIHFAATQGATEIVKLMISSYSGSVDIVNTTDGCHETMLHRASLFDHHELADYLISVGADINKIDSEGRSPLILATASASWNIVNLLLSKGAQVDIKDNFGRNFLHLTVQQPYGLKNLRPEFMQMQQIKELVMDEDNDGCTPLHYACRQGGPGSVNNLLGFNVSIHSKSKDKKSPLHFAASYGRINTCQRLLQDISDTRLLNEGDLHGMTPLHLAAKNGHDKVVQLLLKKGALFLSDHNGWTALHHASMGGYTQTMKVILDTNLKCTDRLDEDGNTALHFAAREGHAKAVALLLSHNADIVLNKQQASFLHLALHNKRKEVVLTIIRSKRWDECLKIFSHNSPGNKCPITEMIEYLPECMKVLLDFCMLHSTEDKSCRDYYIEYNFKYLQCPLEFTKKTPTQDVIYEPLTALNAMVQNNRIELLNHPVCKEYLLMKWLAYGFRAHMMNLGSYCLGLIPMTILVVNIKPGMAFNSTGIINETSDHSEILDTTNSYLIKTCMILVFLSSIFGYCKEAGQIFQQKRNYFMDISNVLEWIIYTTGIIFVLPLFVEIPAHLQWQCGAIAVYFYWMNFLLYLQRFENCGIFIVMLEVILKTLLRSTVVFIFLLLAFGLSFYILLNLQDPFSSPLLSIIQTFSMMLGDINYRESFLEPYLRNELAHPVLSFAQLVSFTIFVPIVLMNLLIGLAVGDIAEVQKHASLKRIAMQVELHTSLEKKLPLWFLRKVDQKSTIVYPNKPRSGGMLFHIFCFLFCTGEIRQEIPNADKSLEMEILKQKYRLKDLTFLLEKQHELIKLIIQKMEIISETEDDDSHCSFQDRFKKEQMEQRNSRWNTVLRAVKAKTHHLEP
In general terms: Patch clamp records ionic current or voltage across a cell membrane.

In data set [1] the test system is HEK293 cells expressing hTRPV3. The experiment in a line: cell death assay. Type of data set: cell-based, human. Particulars: 12 h, n = 4. In a few lines:
(§1)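 HEK293 cells 12 h after hTRPV3 transfection, or HaCaT cells, were seeded in six-well plates, randomly split into 6 groups, and treated 12 h in culture medium. Cells were detached with 0.25% trypsin (HEK293 1 min; HaCaT 7 min), centrifuged, and stained 30 min in PBS with Hoechst and PI. Five random fields per group were imaged. Death ratio = PI-labelled over Hoechst-labelled nuclei, averaged over five images; n = 4.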

In the next data set the target is T1, hTRPV3 (Homo sapiens, UniProt Q8NET8).
T1 sequence (Q8NET8 1-790): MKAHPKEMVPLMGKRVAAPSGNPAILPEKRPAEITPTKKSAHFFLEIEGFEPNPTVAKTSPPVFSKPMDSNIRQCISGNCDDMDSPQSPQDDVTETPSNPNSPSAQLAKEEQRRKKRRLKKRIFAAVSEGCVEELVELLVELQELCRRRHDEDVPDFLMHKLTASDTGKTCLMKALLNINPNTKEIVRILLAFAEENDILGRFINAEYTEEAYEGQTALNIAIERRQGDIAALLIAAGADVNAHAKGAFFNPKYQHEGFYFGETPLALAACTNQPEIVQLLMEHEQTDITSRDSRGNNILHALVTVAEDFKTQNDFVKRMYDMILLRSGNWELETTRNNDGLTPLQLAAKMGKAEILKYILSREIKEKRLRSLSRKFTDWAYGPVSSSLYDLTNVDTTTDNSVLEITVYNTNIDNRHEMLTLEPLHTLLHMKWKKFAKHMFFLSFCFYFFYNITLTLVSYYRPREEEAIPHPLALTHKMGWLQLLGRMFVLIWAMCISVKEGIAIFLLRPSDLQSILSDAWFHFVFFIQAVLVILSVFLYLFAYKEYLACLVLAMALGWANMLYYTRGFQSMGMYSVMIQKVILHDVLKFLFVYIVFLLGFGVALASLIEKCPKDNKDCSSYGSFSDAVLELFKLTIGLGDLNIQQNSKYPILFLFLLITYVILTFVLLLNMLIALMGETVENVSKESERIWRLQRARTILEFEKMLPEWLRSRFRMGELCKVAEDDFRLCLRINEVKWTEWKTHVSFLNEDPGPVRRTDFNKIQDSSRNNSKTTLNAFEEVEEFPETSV
Nature of the data set: inside-out single-channel recordings of HEK293 cells overexpressing hTRPV3. The data set is classed as biochemical. In a few lines:
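Inside-out patches from EGFP-identified HEK293 cells, 18 h after hTRPV3 transfection, used 6–10 MΩ pipettes. Patches were held at 0 mV, then stepped to +80 mV. Currents were sampled at 10 kHz, filtered at 2.9 kHz, at 22–24 °C. All-points histograms were Gaussian-fitted for conductance and mean open probability; n = 4.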

The target of a further data set is T2, mTRPV3 H426A (Mus musculus, UniProt Q8K424, H426A).
T2 sequence (Q8K424 1-791 H426A): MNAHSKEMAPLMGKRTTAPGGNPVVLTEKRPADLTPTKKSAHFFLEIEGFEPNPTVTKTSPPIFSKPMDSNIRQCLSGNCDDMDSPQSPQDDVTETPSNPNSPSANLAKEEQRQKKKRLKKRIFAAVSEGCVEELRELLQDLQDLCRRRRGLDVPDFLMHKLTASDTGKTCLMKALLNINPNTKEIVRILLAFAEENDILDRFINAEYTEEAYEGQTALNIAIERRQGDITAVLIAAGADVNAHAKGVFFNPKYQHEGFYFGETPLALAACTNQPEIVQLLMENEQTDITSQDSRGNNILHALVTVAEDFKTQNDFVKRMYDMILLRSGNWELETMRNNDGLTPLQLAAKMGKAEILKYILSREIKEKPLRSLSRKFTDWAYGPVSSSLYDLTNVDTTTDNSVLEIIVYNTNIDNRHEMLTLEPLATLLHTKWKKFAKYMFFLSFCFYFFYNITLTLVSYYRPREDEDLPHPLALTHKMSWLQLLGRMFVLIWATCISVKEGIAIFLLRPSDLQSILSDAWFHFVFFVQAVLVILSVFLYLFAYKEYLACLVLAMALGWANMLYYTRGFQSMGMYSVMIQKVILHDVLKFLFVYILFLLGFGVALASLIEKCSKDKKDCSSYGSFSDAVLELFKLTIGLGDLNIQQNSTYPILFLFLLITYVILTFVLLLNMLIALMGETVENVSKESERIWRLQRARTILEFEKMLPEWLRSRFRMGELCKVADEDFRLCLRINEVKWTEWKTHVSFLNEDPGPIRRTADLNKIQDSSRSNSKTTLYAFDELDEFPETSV
The experiment in a line: whole-cell patch-clamp of mTRPV3 H426A mutant in HEK293 cells. The data set is classed as cell-based. The gist of the method:
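The sequence-confirmed site-directed mTRPV3 mutant was transiently expressed in HEK293 cells, and EGFP-positive cells were recorded whole-cell 18 h post-transfection. Cells were held at 0 mV with 500-ms ramps from −100 to +100 mV every 2 s, at 22–24 °C. Compounds were diluted in perfusion solution.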

Data set [2] concerns HEK293 cells expressing hTRPV3. The experiment in a line: cell proliferation MTT assay, HEK293 cells transfected with hTRPV3. The data set is classed as cell-based, human. The note with it: carvacrol 300 μmol/L, 24 h. The gist of the method:
(§2)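 hTRPV3-transfected HEK293 or HaCaT cells were plated at 5 × 10^3 per well for 24 h, then exposed 24 h to TRPV3 activator and/or inhibitor in culture medium. MTT (5 mg/mL solution) was added for 4 h. Medium was removed, formazan dissolved in DMSO, and absorbance read at 490 nm.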
(In general: Formazan colour is commonly taken as a measure of viable cells.)

Data set [3] has as its system HaCaT cells. The experiment in a line: cell death assay. The data set is classed as cell-based, human. Particulars: carvacrol 300 μmol/L alone; 12 h. The gist of the method:
as §1

Data set [4] concerns HaCaT cells. The experiment in a line: cell proliferation MTT assay, HaCaT cells. Type of data set: cell-based, human. The note with it: carvacrol 300 μmol/L, 24 h. In a few lines: as §2
A further data set has as its system C57BL/6J mice. Nature of the data set: ear swelling and chronic pruritus model induced by TRPV3 agonist carvacrol. The data set is classed as in vivo, mouse. Particulars: 3% carvacrol only; recorded 1 h on day 7. In a few lines:
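Male C57BL/6J mice, 8–10 weeks old, were acclimatised for at least one week at 22 ± 2 °C on a 12 h light/dark cycle. The right ear received topical 3% carvacrol in ethanol/olive oil (4/1, v/v) once daily for 6 days. Test compound (1.0 mmol/L in 50 μL solvent) was applied 30 min after carvacrol; vehicle was solvent with 1% DMSO. Scratching was recorded for 1 h on day 7; n = 6–8 mice per group.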

Structures are written as SMILES.

`N.N.N.N.N.N.N.N.N.N.N.N.N.N.[Cl-].[Cl-].[Cl-].[Cl-].[Cl-].[Cl-].[O-2].[O-2].[Ru+3].[Ru+3].[Ru+4]` [ruthenium red, reference compound]: the “inhibition of TRPA1 current” value on hTRPA1 is listed as “inhibited”. Further, the cell death ratio in data set [1] (ruthenium red positive control with carvacrol 300 μmol/L) worked out at 14.3 ± 1.7%. Also, the channel open probability at hTRPV3 (RR 20 μmol/L with carvacrol 300 μmol/L, from 26.9 ± 5.5%, n = 4) is 0.5 ± 0.4%. Besides, the single-channel conductance on hTRPV3 (RR 20 μmol/L with carvacrol 300 μmol/L, from 175.2 ± 0.9 pS, n = 4) came out at 122.8 ± 5.5 pS.

For `NCCOB(c1ccccc1)c1ccccc1` [2-APB, 2-aminoethoxydiphenyl borate, reference compound], the “activation of H426A mutant channel” value at mTRPV3 H426A (2-APB 50 μmol/L) is listed as “not activated”.

With `Cc1ccc(C(C)C)cc1O` [carvacrol, reference compound], the cell proliferation result (in data set [2]; in the data set on HaCaT cells [4]) was “suppressed the cell proliferation” in each case. Moreover, the cell death ratio in the data set with HaCaT cells [3] stood at 13.0 ± 2.1%; in data set [1] (carvacrol 300 μmol/L alone, vehicle 5.3 ± 0.5%), 21.1 ± 1.9%. The “increase of channel open probability versus vehicle” value at hTRPV3 (carvacrol 300 μmol/L alone) is “about 90 fold”. The compound further registered a single channel conductance on hTRPV3 (carvacrol 300 μmol/L alone) of 168.4 ± 2.1 pS. For the same compound, on hTRPV3 (carvacrol 300 μmol/L alone, vehicle control 0.3 ± 0.2%), the channel open probability turned out to be 26.9 ± 5.5%. The “activation of H426A mutant current” value on mTRPV3 H426A (carvacrol 300 μmol/L) is “activated”. Further, the “number of scratching bouts” value in the data set on C57BL/6J mice was 113.0 ± 16.9.
